Measured values taken from ChEMBL document CHEMBL1240354, “Efficacy of posaconazole against three clinical Aspergillus fumigatus isolates with mutations in the cyp51A gene” (Antimicrob Agents Chemother, 2010).
Converted amounts (≈) assume the structure as drawn.

What was measured:
[1] = test system: Aspergillus fumigatus; assay: Antifungal activity against Aspergillus fumigatus isolate V52-35 harboring TR L98H mutation in Cyp51A protein by broth microdilution method; assay type: functional
Outline: (§1)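 Broth microdilution followed CLSI M38A. Isolates were stored in 10% glycerol broth at −80°C and revived on Sabouraud dextrose agar with 0.02% chloramphenicol for 5 to 7 days at 35°C before testing.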

[2] = test system: Aspergillus fumigatus; assay: Antifungal activity against Aspergillus fumigatus isolate V59-73 harboring G54W mutation in Cyp51A protein by broth microdilution method; assay type: functional; outline: as §1
[3] = test system: Aspergillus fumigatus; assay: Antifungal activity against Aspergillus fumigatus isolate AZN 8196 harboring wild type Cyp51A protein by broth microdilution method; assay type: functional; outline: as §1
[4] = test system: Aspergillus fumigatus; assay: Antifungal activity against Aspergillus fumigatus isolate V28-77 harboring M220I mutation in Cyp51A protein by broth microdilution method; assay type: functional; outline: as §1
[5] = test system: Aspergillus fumigatus; assay: Antifungal activity against Aspergillus fumigatus isolate V28-77 harboring M220I mutation in Cyp51A protein infected in CD1 mouse assessed as increase in mouse survival rate administered orally qd for 14 days measured on day 15 post fungal infection; assay type: functional, organism-based
Outline: (§2)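 Female CD-1 mice (4-5 weeks, 20-25 g, 11 per group) received an LD90 conidial inoculum of each isolate IV via the tail vein. Conidia were harvested in PBS/0.1% Tween 80, gauze-filtered and hemacytometer-counted. Posaconazole oral solution (1, 4, 16, 64 mg/kg) was given by gavage once daily for 14 days from 24 h post-infection; controls received saline. Survival was compared by log rank test, with survivors euthanized on day 15.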

[6] = Plasma concentration in CD1 mouse infected with wild type Aspergillus fumigatus at 4 mg/kg, […] by HPLC analysis; assay type: ADME, organism-based; set-up: dose 4 mg/kg, route oral; details: po
[7] = Cmax in CD1 mouse infected with wild type Aspergillus fumigatus at 4 mg/kg, po qd for 14 days measured after 24 hrs post last dose by HPLC analysis; assay type: ADME, organism-based; set-up: dose 4 mg/kg, route oral; details: in vivo
Outline: (§3)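 Female CD-1 mice (4-5 weeks, 20-22 g) were infected via the lateral tail vein with the wild-type isolate. Oral posaconazole was given once daily from 24 h. On treatment day 2, orbital blood was taken predose and 0.5-24 h postdose, 3 mice per time point. Plasma was assayed by HPLC-fluorescence. Cmax was observed directly. AUC0–24 used the log-linear trapezoidal rule, and CL = dose/AUC0–24.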

[8] = AUC in CD1 mouse infected with wild type Aspergillus fumigatus at 1 mg/kg, po qd for 14 days measured after 24 hrs post last dose by HPLC analysis; assay type: ADME, organism-based; set-up: time < 24 hr, dose 1 mg/kg, route oral; details: plasma; outline: as §3
[9] = test system: Aspergillus fumigatus; assay: Antifungal activity against wild type Aspergillus fumigatus infected in CD1 mouse assessed as increase in mouse survival rate administered orally qd for 14 days measured on day 15 post fungal infection; assay type: functional, organism-based; outline: as §2
[10] = Tmax in CD1 mouse infected with wild type Aspergillus fumigatus at 1 mg/kg, […] by HPLC analysis; assay type: ADME, organism-based; set-up: dose 1 mg/kg, route oral; details: in vivo, po
[11] = test system: Aspergillus fumigatus; assay: Antifungal activity against Aspergillus fumigatus isolate V52-35 harboring TR L98H mutation in Cyp51A protein infected in CD1 mouse assessed as 50% effective pharmacodynamic index administered orally qd for 14 days measured post last dose; assay type: functional
Outline: (§4)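 EI50 came from fitting a variable-slope Hill equation to AUC0–24/MIC ratio versus 14-day survival. AUCs were taken from the PK study in wild-type-infected mice at each dose (1-64 mg/kg oral, once daily). Ratios were log10-transformed before analysis.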

[12] = Apparent oral clearance in CD1 mouse infected with wild type Aspergillus fumigatus at 4 mg/kg, po qd for 14 days measured after 24 hrs post last dose by HPLC analysis; assay type: ADME, organism-based; set-up: dose 4 mg/kg, route oral; details: in vivo; outline: as §3
[13] = Plasma concentration in CD1 mouse infected with wild type Aspergillus fumigatus at 16 mg/kg, […] by HPLC analysis; assay type: ADME, organism-based; set-up: dose 16 mg/kg, route oral; details: po
[14] = Tmax in CD1 mouse infected with wild type Aspergillus fumigatus at 16 mg/kg, […] by HPLC analysis; assay type: ADME, organism-based; set-up: dose 16 mg/kg, route oral; details: in vivo, po
[15] = Cmax in CD1 mouse infected with wild type Aspergillus fumigatus at 16 mg/kg, po qd for 14 days measured after 24 hrs post last dose by HPLC analysis; assay type: ADME, organism-based; set-up: dose 16 mg/kg, route oral; details: in vivo; outline: as §3
[16] = Cmax in CD1 mouse infected with wild type Aspergillus fumigatus at 1 mg/kg, po qd for 14 days measured after 24 hrs post last dose by HPLC analysis; assay type: ADME, organism-based; set-up: dose 1 mg/kg, route oral; details: in vivo; outline: as §3
[17] = AUC in CD1 mouse infected with wild type Aspergillus fumigatus at 64 mg/kg, po qd for 14 days measured after 24 hrs post last dose by HPLC analysis; assay type: ADME, organism-based; set-up: time < 24 hr, dose 64 mg/kg, route oral; details: plasma; outline: as §3
[18] = AUC in CD1 mouse infected with wild type Aspergillus fumigatus at 4 mg/kg, po qd for 14 days measured after 24 hrs post last dose by HPLC analysis; assay type: ADME, organism-based; set-up: time < 24 hr, dose 4 mg/kg, route oral; details: plasma; outline: as §3
[19] = test system: Mus musculus; assay: Dose normalised AUC in CD1 mouse infected with wild type Aspergillus fumigatus at 16 mg/kg, po qd for 14 days measured after 24 hrs post last dose by HPLC analysis; assay type: ADME, organism-based; set-up: time < 24 hr, dose 16 mg/kg, route oral; details: in vivo; outline: as §3
[20] = AUC in CD1 mouse infected with wild type Aspergillus fumigatus at 16 mg/kg, po qd for 14 days measured after 24 hrs post last dose by HPLC analysis; assay type: ADME, organism-based; set-up: time < 24 hr, dose 16 mg/kg, route oral; details: plasma; outline: as §3
[21] = test system: Aspergillus fumigatus; assay: Antifungal activity against Aspergillus fumigatus isolate V59-73 harboring G54W mutation in Cyp51A protein infected in CD1 mouse assessed as increase in mouse survival rate administered orally qd for 14 days measured on day 15 post fungal infection; assay type: functional; outline: as §2
[22] = test system: Mus musculus; assay: Dose normalised AUC in CD1 mouse infected with wild type Aspergillus fumigatus at 1 mg/kg, po qd for 14 days measured after 24 hrs post last dose by HPLC analysis; assay type: ADME, organism-based; set-up: time < 24 hr, dose 1 mg/kg, route oral; details: in vivo; outline: as §3
[23] = test system: Aspergillus fumigatus; assay: Ratio of AUC to MIC for wild type Aspergillus fumigatus infected in CD1 mouse; assay type: functional
Outline: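 The ratio was calculated as AUC0–24 from the mouse PK study (oral posaconazole once daily, 1 to 64 mg/kg) divided by the CLSI M38A broth microdilution MIC.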

[24] = Apparent oral clearance in CD1 mouse infected with wild type Aspergillus fumigatus at 1 mg/kg, po qd for 14 days measured after 24 hrs post last dose by HPLC analysis; assay type: ADME, organism-based; set-up: dose 1 mg/kg, route oral; details: in vivo; outline: as §3
[25] = Tmax in CD1 mouse infected with wild type Aspergillus fumigatus at 64 mg/kg, […] by HPLC analysis; assay type: ADME, organism-based; set-up: dose 64 mg/kg, route oral; details: in vivo, po
[26] = test system: Aspergillus fumigatus; assay: Antifungal activity against Aspergillus fumigatus isolate V28-77 harboring M220I mutation in Cyp51A protein infected in CD1 mouse assessed as 50% effective pharmacodynamic index administered orally qd for 14 days measured post last dose; assay type: functional; outline: as §4
[27] = Apparent oral clearance in CD1 mouse infected with wild type Aspergillus fumigatus at 16 mg/kg, po qd for 14 days measured after 24 hrs post last dose by HPLC analysis; assay type: ADME, organism-based; set-up: dose 16 mg/kg, route oral; details: in vivo; outline: as §3
[28] = test system: Aspergillus fumigatus; assay: Antifungal activity against Aspergillus fumigatus isolate V52-35 harboring TR L98H mutation in Cyp51A protein infected in CD1 mouse assessed as increase in mouse survival rate administered orally qd for 14 days measured on day 15 post fungal infection; assay type: functional, organism-based; outline: as §2
[29] = Cmax in CD1 mouse infected with wild type Aspergillus fumigatus at 64 mg/kg, po qd for 14 days measured after 24 hrs post last dose by HPLC analysis; assay type: ADME, organism-based; set-up: dose 64 mg/kg, route oral; details: in vivo; outline: as §3
[30] = test system: Mus musculus; assay: Dose normalised AUC in CD1 mouse infected with wild type Aspergillus fumigatus at 64 mg/kg, po qd for 14 days measured after 24 hrs post last dose by HPLC analysis; assay type: ADME, organism-based; set-up: time < 24 hr, dose 64 mg/kg, route oral; details: in vivo; outline: as §3
[31] = Plasma concentration in CD1 mouse infected with wild type Aspergillus fumigatus at 1 mg/kg, […] by HPLC analysis; assay type: ADME, organism-based; set-up: dose 1 mg/kg, route oral; details: po
[32] = test system: Mus musculus; assay: Dose normalised AUC in CD1 mouse infected with wild type Aspergillus fumigatus at 4 mg/kg, po qd for 14 days measured after 24 hrs post last dose by HPLC analysis; assay type: ADME, organism-based; set-up: time < 24 hr, dose 4 mg/kg, route oral; details: in vivo; outline: as §3
[33] = Plasma concentration in CD1 mouse infected with wild type Aspergillus fumigatus at 64 mg/kg, […] by HPLC analysis; assay type: ADME, organism-based; set-up: dose 64 mg/kg, route oral; details: po
[34] = Tmax in CD1 mouse infected with wild type Aspergillus fumigatus at 4 mg/kg, […] by HPLC analysis; assay type: ADME, organism-based; set-up: dose 4 mg/kg, route oral; details: in vivo, po
[35] = Apparent oral clearance in CD1 mouse infected with wild type Aspergillus fumigatus at 64 mg/kg, po qd for 14 days measured after 24 hrs post last dose by HPLC analysis; assay type: ADME, organism-based; set-up: dose 64 mg/kg, route oral; details: in vivo; outline: as §3

C[C@@H]1[C@H](O)[C@@H](C)/C=C/C=C/C=C/C=C/C=C/C=C/C=C/[C@H](O[C@@H]2O[C@H](C)[C@@H](O)[C@H](N)[C@@H]2O)C[C@@H]2O[C@](O)(C[C@@H](O)C[C@@H](O)[C@H](O)CC[C@@H](O)C[C@@H](O)CC(=O)O[C@H]1C)C[C@H](O)[C@H]2C(=O)O [AMPHOTERICIN B]
MIC [1]: 0.5 µg/mL (≈ 0.541 µM) | MIC [2]: 0.5 µg/mL (≈ 0.541 µM) | MIC [3]: 0.5 µg/mL (≈ 0.541 µM) | MIC [4]: 0.5 µg/mL (≈ 0.541 µM)

C[C@@H](c1ncncc1F)[C@](O)(Cn1cncn1)c1ccc(F)cc1F [VORICONAZOLE]
MIC [1]: 2 µg/mL (≈ 5.73 µM) | MIC [2]: 0.125 µg/mL (≈ 0.358 µM) | MIC [3]: 0.25 µg/mL (≈ 0.716 µM) | MIC [4]: 0.25 µg/mL (≈ 0.716 µM)

CC[C@H](C)C[C@H](C)CCCCCCCCC(=O)N[C@H]1C[C@@H](O)[C@@H](NCCN)NC(=O)[C@@H]2[C@@H](O)CCN2C(=O)[C@H]([C@H](O)CCN)NC(=O)[C@H]([C@H](O)[C@@H](O)c2ccc(O)cc2)NC(=O)[C@@H]2C[C@@H](O)CN2C(=O)[C@H]([C@@H](C)O)NC1=O [CASPOFUNGIN]
minimal effective concentration ([1]; read-out: MEC): 0.25 µg/mL | minimal effective concentration ([2]; read-out: MEC): 0.25 µg/mL | minimal effective concentration ([3]; read-out: MEC): 0.25 µg/mL | minimal effective concentration ([4]; read-out: MEC): 0.25 µg/mL

CC[C@@H]([C@H](C)O)n1ncn(-c2ccc(N3CCN(c4ccc(OC[C@@H]5CO[C@@](Cn6cncn6)(c6ccc(F)cc6F)C5)cc4)CC3)cc2)c1=O [POSACONAZOLE]
Activity [5]: Dose-dependent effect | concentration [6]: 940 ng/mL | MIC [1]: 0.5 µg/mL (≈ 0.713 µM) | Cmax [7]: 3110 ng/mL | AUC at 24 h [8]: 10200 ng·h/mL | Activity [9]: Dose-dependent effect | Tmax [10]: 4 h | Activity [11]: 321 | CL/F [12]: 1.5 mL/min/kg | concentration [13]: 2700 ng/mL | Tmax [14]: 8 h | Cmax [15]: 9030 ng/mL | Cmax [16]: 980 ng/mL | AUC at 24 h [17]: 297 µg·h/mL | AUC at 24 h [18]: 45100 ng·h/mL | AUC [19]: 9.96 kg·h/L | AUC at 24 h [20]: 159 µg·h/mL | MIC [2]: > 16 µg/mL | Activity [21]: Dose-dependent effect | ED50 ([21]; isolate V59-73, po): 29 mg/kg | AUC [22]: 10.2 kg·h/L | RatioAUC/MIC [23]: 1000 | CL/F [24]: 1.67 mL/min/kg | MIC [3]: 0.031 µg/mL (≈ 0.0442 µM) | Tmax [25]: 8 h | Activity [26]: 321 | CL/F [27]: 1.67 mL/min/kg | Activity [28]: Dose-dependent effect | Cmax [29]: 17800 ng/mL | AUC [30]: 4.64 kg·h/L | concentration [31]: 110 ng/mL | AUC [32]: 11.3 kg·h/L | MIC [4]: 0.5 µg/mL (≈ 0.713 µM) | concentration [33]: 9330 ng/mL | Tmax [34]: 2 h | CL/F [35]: 3.67 mL/min/kg

CCC(C)n1ncn(-c2ccc(N3CCN(c4ccc(OCC5COC(Cn6cncn6)(c6ccc(Cl)cc6Cl)O5)cc4)CC3)cc2)c1=O (configuration not stated) [ITRACONAZOLE]
MIC [1]: > 16 µg/mL | MIC [2]: > 16 µg/mL | MIC [3]: 0.125 µg/mL (≈ 0.177 µM) | MIC [4]: > 16 µg/mL
